# High-throughput results (PubChem BioAssay)
# FID counter: displaces DNA intercalator in HCV helicase counter-screen | DNA fluorescent intercalator displacement, fluorescence | 0.17% of 290,000 active | inhibition, % at 7.9 µM; in the data active = inhibition above about 37%;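 note: 0% = vehicle and 100% = reference compound; higher means more ethidium bromide displaced from hairpin DNA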
# TMEM16A inh: mouse TMEM16A channel inhibition, primary screen | 1.2% of 310,000 active | HEK293 TMEM16A/YFP iodide influx fluorescence, ionomycin | normalized B-score (activity score, 25-100; higher = stronger inhibition) at 10 µM | Q8BHY3;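 active = ratio plate-corrected score three or more library SD toward inhibition, starting fluorescence score within five deviations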;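 note: score derived from kinetic fluorescence span divided by baseline fluorescence per well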
# ANO1 activ: mouse TMEM16A channel activation, primary screen. AID 623877. Q8BHY3. HEK293 TMEM16A/YFP-H148Q/I152L, iodide quench fluorescence; active compounds read low. B-score at 10 µM. 0.3% of 340,000 active;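 active = fluorescence-ratio B-score plate-corrected deviation score at least 3 library SD below zero, with starting fluorescence score within 5 deviations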;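 note: channel opened by trigger with iodide after compound preincubation; score built on the fluorescence ratio of max minus min over baseline; more negative score means more quench and so TMEM16A activation or potentiation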
# Kir21 inh: inhibitors of mouse Kir2.1 inward-rectifier potassium channel; AID 1672; HEK293-Kir2.1, FluxOR thallium flux fluorescence; active compounds read low; B-score at 10 µM; P35561; 0.85% of 310,000 active;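 active = fluorescence ratio B-score at or below minus 3 SD of library scores, with starting-brightness B-score within 2 SD, cut at about -4.2 in these data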;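 note: channel flux triggered by added potassium and thallium sulfate stimulus; B-score of peak minus minimum fluorescence over baseline after thallium stimulus; more negative B-score means stronger Kir2.1 block with less thallium influx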
# SR-BI HDL uptake: mouse SR-BI HDL lipid transfer inhibition; Q61009; ldlA[mSR-BI] CHO cells, DiI-HDL uptake fluorescence, 3 h; inhibition, % at 12.5 µM; 0.96% of 320,000 active;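 active = mean replicate inhibition of at least 70% and a set share of replicates each scoring 70 or more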;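 note: 0% = median of neutral control wells and 100% = median of positive control wells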
# SR-BI uptake up: enhances SR-BI lipid uptake from DiI-HDL; CHO ldlA[mSR-BI] cells, DiI-HDL uptake fluorescence, 3 h; 100 = double the neutral-control signal; activation, % at 12.5 µM; 0.096% of 320,000 active;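 active = mean replicate activation of at least 60% and every replicate at or above 60%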;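 note: 0% = median plate neutral-control signal and 100% = twice that signal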
#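 System: LDL receptor-deficient CHO ldlA cells overexpressing murine SR-BI | Timing: 3 h uptake period with compound, 37 °C | Medium: HEPES-buffered (25 mM, pH 7.4) F12 plus 0.5% BSA | Dosing: Single-point compound dose | Signal: Bottom-read fluorescence, 550/595 nm | Read-out: Retained DiI signal reflecting DiI-HDL uptake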
# * = called active by the depositor; i = inactive; / = no result shown. An excerpt weighted towards active compounds, which were near 3% of everything screened.
SMILES,FID counter,TMEM16A inh,ANO1 activ,Kir21 inh,SR-BI HDL uptake,SR-BI uptake up
COc1ccc2sc(-c3ccccc3OC)c(C#CCCO)c2c1,/,/,i,/,4,-4
Cc1ccc(Cn2cc(/C=N/NC(=O)Cc3nnc(NC(=O)c4ccc(C)cc4)s3)c3ccccc32)cc1,-3,i,i,1.4,78*,-78
COc1ccc(C2CC(c3cccc(Cl)c3)=NN2c2ccc(S(N)(=O)=O)cc2)cc1 (configuration not stated),/,/,/,/,77*,-77
CCCn1nnc(NC(=S)NC(=O)/C=C/c2ccc(Cl)cc2)n1,-15,i,i,-1,-364,364*
COc1ccc(C(=O)NCCC2=CCCCC2)cc1,-7,i,i,0.72,/,/
COc1cc2nc(CN3CCN(S(=O)(=O)c4ccccc4)CC3)[nH]c(=O)c2cc1OC,/,/,i,/,-3,3
O=C(/C=C/c1ccccc1)n1cnnc1SC/C=C/c1ccccc1,-4,i,i,-6.9*,-20,20
COc1ccc(O)c(CN2CCCC(C(=O)Nc3cccc(-n4cccn4)c3)C2)c1 (configuration not stated),10,i,i,-1.8,-3,3
Cc1cc(N2CCCC2)ccc1NC(=O)COc1ccccc1,/,/,i,/,72*,-72
CC(C)(C)c1nnc(N/N=C/c2cc(Br)ccc2O)n(N)c1=O,-7,i,i,-0.07,115*,-115
CCc1cc2c(N3CCN(c4ccccc4)CC3)ncnc2s1,-19,25*,i,1,58,-58
O=C(CSc1ncn[nH]1)NCCC(c1ccccc1)c1ccccc1,-6,i,i,-5.2*,-5,5
Nc1ccccc1C(=O)NCC1(c2ccccc2)CCCC1,-18,i,i,-3.5,10,-10
Fc1ccccc1C1c2cccn2CCN1C(=S)Nc1ccc(Br)cc1 (configuration not stated),1,i,-4.6*,-1.1,29,-29
O=[N+]([O-])c1ccccc1NC1CCN(Cc2ccccc2)CC1,6,i,i,-7*,5,-5
CCN(CC)CCOC(=O)c1ccc(NC(=O)CCCN2C(=O)/C(=C/c3cccs3)SC2=S)cc1,44*,i,i,0.05,7,-7
O=C(NCc1ccccc1)N1CCN(c2ccccc2)CC1,-8,i,i,-1.8,11,-11
COc1ccc(CCCC(=O)NCC(=O)N/N=C/c2cc(Cl)ccc2OC)cc1,-15,/,i,3.4,27,-27
Cc1ccc(Cn2ccsc2=NC(=O)COC(=O)c2ccc(NC(=O)CC#N)cc2)cc1,/,i,i,0.87,77*,-77
CC(CC(=O)Nc1ccc(Cl)c([N+](=O)[O-])c1)c1ccccc1 (configuration not stated),12,100*,i,-1.6,40,-40
Cc1cc(N2CCN(C)CC2)nc2ccc(NC(=S)NCCCN3CCc4ccccc4C3)cc12,41*,i,i,-3,/,/
C#CCOCCOCCOCCNc1nc(N2CCN(C(=O)[C@H]([C@@H](C)CC)n3cc([C@@H](N)CC(C)C)nn3)CC2)nc(N2CCN(C(=O)[C@H](CCCCN)n3cc([C@@H](N)CO)nn3)CC2)n1,38*,i,i,-0.42,-29,29
Cc1cccc(NC(=O)c2ccc(N(C)C3CCCCC3)c([N+](=O)[O-])c2)n1,-1,i,i,-1.7,85*,-85
Cc1ccc(NC(=O)COC(=O)c2ccc(CN3CCCC3=O)cc2)cc1C,/,/,i,/,-22,22
Cc1ccc(C2(c3noc(CN(C)Cc4cnn(C)c4)n3)CCCC2)cc1,-26,i,i,-0.79,-122,122*
COc1ccc(NC(=O)CSc2ccc3nnc(-c4ccccn4)n3n2)c(OC)c1,-11,i,i,0.04,-3,3
O=C(CSCc1cnn(-c2ccccc2)c1-n1cccc1)NCc1ccccn1,-28,i,i,-4.4*,16,-16
Cn1c(C(=O)N2CCN(Cc3ccc4c(c3)OCO4)CC2)cc2sccc21,-18,i,i,2.5,-18,18
O=C(Nc1ccc(Cl)c(S(=O)(=O)N2CCOCC2)c1)c1ccc2c(c1)OCO2,/,/,i,/,59,-59
O=C(COC(=O)CCC(=O)c1ccc(F)cc1)NCCc1ccccc1,/,/,i,/,/,/
